# Measured values from ChEMBL document CHEMBL1122233, “Antihypertensive 9-substituted 1-oxa-4,9-diazaspiro[5.5]undecan-3-ones” (J Med Chem, 1983).
# Legend:
# Rattus norvegicus [1] = assay: Percentage fall in systolic blood pressure after 3 hr at 6.25 mg/kg given perorally; assay type: functional, Artery; details: route oral
# How it was run: (§1)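 Male Okamoto-Aoki spontaneously hypertensive rats, trained, in groups of four matched for mean systolic pressure; five treated groups and one vehicle control run concurrently. Oral dosing in water (solution or suspension, 0.1 mL/10 g) on two consecutive mornings. On day 2, rats were restrained at 30.0 ± 1.0 °C and tail-cuff systolic pressure recorded at 1–4 h; percent fall versus control, 1-tail t test, p ≤ 0.05.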
# Rattus norvegicus [2] = assay: Percentage fall in systolic blood pressure after 3 hr at 25 mg/kg given perorally; assay type: functional, Artery; details: route oral; how it was run: as §1
# Rattus norvegicus [3] = assay: Percentage fall in systolic blood pressure after 4 hr at 25 mg/kg given perorally; assay type: functional, Artery; details: route oral; how it was run: as §1
# Rattus norvegicus [4] = assay: Percentage fall in systolic blood pressure after 1 hr at 25 mg/kg given perorally; assay type: functional, Artery; details: route oral; how it was run: as §1
# Rattus norvegicus [5] = assay: Percentage fall in systolic blood pressure after 4 hr at 6.25 mg/kg given perorally; assay type: functional, organism-based; parameters: dose 6.25 mg/kg; details: Artery; how it was run: as §1
# Rattus norvegicus [6] = assay: Percentage fall in systolic blood pressure after 2 hr at 25 mg/kg given perorally; assay type: functional, Artery; details: route oral; how it was run: as §1
# Rattus norvegicus [7] = assay: Percentage fall in systolic blood pressure after 2 hr at 6.25 mg/kg given perorally; assay type: functional, Artery; details: route oral; how it was run: as §1
# Rattus norvegicus [8] = assay: Percentage fall in systolic blood pressure after 1 hr at 6.25 mg/kg given perorally; assay type: functional, Artery; details: route oral
# How it was run: (§2)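 Male Okamoto-Aoki SHR, four per group, with a concurrent vehicle control group. Oral dosing in water (0.1 mL/10 g) on two consecutive mornings. After the day-2 dose, rats were restrained in a 30 °C chamber. Tail-cuff systolic pressure was taken at 1-4 h from four traces per rat. Result is % decrease versus control mean, by 1-tailed t test, p ≤ 0.05.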
# Rattus norvegicus [9] = assay: Percentage fall in systolic blood pressure after 1 hours at 12.5 mg/kg given perorally; assay type: functional, Artery; details: route oral; how it was run: as §1
# Rattus norvegicus [10] = assay: Percentage fall in systolic blood pressure after 2 hours at 12.5 mg/kg given perorally; assay type: functional, Artery; details: route oral; how it was run: as §2
# Rattus norvegicus [11] = assay: Percentage fall in systolic blood pressure after 3 hours at 12.5 mg/kg given perorally; assay type: functional, Artery; details: route oral; how it was run: as §2
# Rattus norvegicus [12] = assay: Percentage fall in systolic blood pressure after 4 hours at 12.5 mg/kg given perorally; assay type: functional, Artery; details: route oral; how it was run: as §2
# Rattus norvegicus [13] = assay: Percentage fall in systolic blood pressure after 2 hours at 3.1 mg/kg given perorally; assay type: functional, Artery; details: route oral; how it was run: as §1
# Rattus norvegicus [14] = assay: Percentage fall in systolic blood pressure after 3 hours at 3.1 mg/kg given perorally; assay type: functional, organism-based; parameters: dose 3.1 mg/kg; details: Artery; how it was run: as §1
# Rattus norvegicus [15] = assay: Percentage fall in systolic blood pressure after 4 hours at 3.1 mg/kg given perorally; assay type: functional, organism-based; parameters: dose 3.1 mg/kg; details: Artery; how it was run: as §1
# Rattus norvegicus [16] = assay: Percentage fall in systolic blood pressure after 1 hours at 3.1 mg/kg given perorally; assay type: functional, Artery; details: route oral; how it was run: as §1
# [17] = target: T1, Adrenergic receptor alpha-1 (Rattus norvegicus, UniProt P15823+P23944+P43140); assay: Affinity for alpha-1 adrenoceptor of rat cerebral cortex was determined by ligand binding using [3H]prazosin.; assay type: tissue-based
# T1 sequence (P15823 whole entry): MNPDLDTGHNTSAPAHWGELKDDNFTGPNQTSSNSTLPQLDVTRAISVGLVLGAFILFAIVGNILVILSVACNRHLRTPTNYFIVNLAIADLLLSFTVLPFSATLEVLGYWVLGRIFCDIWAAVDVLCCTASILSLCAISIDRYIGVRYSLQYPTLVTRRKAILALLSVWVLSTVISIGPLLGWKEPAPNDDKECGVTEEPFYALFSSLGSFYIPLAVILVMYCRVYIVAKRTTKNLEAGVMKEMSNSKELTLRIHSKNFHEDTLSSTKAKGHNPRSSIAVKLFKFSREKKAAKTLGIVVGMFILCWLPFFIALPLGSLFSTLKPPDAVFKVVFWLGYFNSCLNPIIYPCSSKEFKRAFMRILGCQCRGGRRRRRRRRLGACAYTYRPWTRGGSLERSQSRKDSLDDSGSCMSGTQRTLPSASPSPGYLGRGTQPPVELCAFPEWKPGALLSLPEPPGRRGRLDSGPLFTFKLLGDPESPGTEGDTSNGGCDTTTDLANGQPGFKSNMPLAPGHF
# T1 sequence (P23944 whole entry): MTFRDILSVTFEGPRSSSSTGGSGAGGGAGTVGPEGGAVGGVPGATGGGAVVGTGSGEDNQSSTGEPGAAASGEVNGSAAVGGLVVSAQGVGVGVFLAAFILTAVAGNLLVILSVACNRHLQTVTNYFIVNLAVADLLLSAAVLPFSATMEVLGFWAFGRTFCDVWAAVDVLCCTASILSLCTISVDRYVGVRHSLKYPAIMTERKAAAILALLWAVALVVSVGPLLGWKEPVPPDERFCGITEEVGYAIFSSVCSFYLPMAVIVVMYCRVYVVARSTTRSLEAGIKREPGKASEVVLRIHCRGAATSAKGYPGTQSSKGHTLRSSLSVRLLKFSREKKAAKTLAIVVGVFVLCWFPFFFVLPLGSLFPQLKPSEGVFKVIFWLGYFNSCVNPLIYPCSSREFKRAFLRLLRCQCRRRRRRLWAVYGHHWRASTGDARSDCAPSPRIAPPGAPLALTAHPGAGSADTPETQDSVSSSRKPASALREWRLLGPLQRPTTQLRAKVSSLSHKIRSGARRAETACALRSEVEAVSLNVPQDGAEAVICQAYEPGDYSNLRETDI
# T1 sequence (P43140 whole entry): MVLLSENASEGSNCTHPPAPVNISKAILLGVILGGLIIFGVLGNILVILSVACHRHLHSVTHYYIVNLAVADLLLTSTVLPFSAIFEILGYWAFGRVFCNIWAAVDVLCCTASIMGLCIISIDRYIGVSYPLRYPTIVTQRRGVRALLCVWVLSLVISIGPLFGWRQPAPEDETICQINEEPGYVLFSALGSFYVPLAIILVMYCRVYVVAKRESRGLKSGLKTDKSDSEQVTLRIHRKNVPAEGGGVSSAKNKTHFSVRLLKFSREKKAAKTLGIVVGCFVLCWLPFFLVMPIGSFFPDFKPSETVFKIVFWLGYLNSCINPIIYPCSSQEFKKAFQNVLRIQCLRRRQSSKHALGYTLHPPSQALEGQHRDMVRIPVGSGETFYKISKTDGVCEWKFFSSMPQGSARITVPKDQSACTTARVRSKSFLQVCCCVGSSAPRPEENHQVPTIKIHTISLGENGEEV
# How it was run: (§3)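 Washed rat cerebral cortex membranes (homogenised in 50 mM Tris-HCl pH 7.8, pelleted at 48000g, washed 3 times) at 2.5 mg/mL protein. […] Ice-cold buffer stop, then filtration. Nonspecific binding defined with 200 μmol norepinephrine. KI from IC50 by Cheng-Prusoff, given as negative log.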
# Rattus norvegicus [18] = assay: Percentage fall in systolic blood pressure after 3 hours at 6.25 mg/kg given perorally; assay type: functional, Artery; details: route oral; how it was run: as §2
# Rattus norvegicus [19] = assay: Percentage fall in systolic blood pressure after 2 hours at 50 mg/kg given perorally; assay type: functional, Artery; details: route oral; how it was run: as §2
# [20] = target: T2, Adrenergic receptor alpha-2 (Rattus norvegicus, UniProt P22086+P19328+P22909); assay: Affinity for alpha-2 adrenergic receptor of rat cerebral cortex was determined by ligand binding using [3H]yohimbine.; assay type: tissue-based; how it was run: as §3
# T2 sequence (P22086 whole entry): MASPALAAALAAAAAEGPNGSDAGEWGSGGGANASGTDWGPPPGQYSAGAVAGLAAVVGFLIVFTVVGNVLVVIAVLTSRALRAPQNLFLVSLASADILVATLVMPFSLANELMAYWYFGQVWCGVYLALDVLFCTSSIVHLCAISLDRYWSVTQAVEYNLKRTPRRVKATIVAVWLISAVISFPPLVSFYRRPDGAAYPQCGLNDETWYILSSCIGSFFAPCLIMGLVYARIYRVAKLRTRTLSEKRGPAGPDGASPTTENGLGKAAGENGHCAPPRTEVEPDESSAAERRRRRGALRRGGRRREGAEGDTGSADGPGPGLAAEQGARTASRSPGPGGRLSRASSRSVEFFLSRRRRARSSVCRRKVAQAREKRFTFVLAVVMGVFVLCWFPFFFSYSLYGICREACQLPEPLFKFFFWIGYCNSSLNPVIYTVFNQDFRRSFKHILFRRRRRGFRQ
# T2 sequence (P19328 whole entry): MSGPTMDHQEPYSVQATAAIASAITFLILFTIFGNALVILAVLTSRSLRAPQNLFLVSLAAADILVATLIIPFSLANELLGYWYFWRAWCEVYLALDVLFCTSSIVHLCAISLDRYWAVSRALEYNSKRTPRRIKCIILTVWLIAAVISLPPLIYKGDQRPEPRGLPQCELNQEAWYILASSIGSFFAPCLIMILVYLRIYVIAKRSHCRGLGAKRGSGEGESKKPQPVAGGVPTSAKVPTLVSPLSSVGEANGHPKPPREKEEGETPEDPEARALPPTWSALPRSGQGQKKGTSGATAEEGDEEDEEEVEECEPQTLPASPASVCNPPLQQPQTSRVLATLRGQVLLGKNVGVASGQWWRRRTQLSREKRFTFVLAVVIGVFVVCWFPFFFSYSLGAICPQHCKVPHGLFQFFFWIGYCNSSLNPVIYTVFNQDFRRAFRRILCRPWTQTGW
# T2 sequence (P22909 whole entry): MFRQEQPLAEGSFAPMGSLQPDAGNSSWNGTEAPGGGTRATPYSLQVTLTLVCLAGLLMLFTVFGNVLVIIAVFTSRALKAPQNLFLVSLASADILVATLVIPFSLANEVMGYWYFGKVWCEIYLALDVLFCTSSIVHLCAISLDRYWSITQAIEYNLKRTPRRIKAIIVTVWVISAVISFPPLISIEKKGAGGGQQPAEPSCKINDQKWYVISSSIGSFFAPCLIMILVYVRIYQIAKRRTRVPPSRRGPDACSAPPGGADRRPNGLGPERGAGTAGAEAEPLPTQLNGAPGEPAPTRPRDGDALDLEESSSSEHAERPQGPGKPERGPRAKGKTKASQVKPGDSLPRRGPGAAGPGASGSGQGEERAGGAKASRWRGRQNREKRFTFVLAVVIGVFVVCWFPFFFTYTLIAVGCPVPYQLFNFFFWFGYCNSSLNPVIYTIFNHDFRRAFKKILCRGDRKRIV
# Rattus norvegicus [21] = assay: Percentage fall in systolic blood pressure after 3 hours at 50 mg/kg given perorally; assay type: functional, Artery; details: route oral; how it was run: as §2
# Rattus norvegicus [22] = assay: Percentage fall in systolic blood pressure after 1 hr at 12.5 mg/kg given perorally; assay type: functional, Artery; details: route oral; how it was run: as §2
# Rattus norvegicus [23] = assay: Percentage fall in systolic blood pressure after 2 hours at 6.25 mg/kg given perorally; assay type: functional, Artery; details: route oral; how it was run: as §2
# Rattus norvegicus [24] = assay: Percentage fall in systolic blood pressure after 4 hours at 50 mg/kg given perorally; assay type: functional, Artery; details: route oral; how it was run: as §2
# Rattus norvegicus [25] = assay: Percentage fall in systolic blood pressure after 1 hr at 50 mg/kg given perorally; assay type: functional, Artery; details: route oral; how it was run: as §2
# Rattus norvegicus [26] = assay: Percentage fall in systolic blood pressure after 4 hours at 6.25 mg/kg given perorally; assay type: functional, Artery; details: route oral; how it was run: as §2
compound,measurement,setting,value
O=C1COC2(CCN(CC3COc4ccccc4O3)CC2)CN1 (stereo not given),Decrease in SBP,Rattus norvegicus [1],21%
same,Decrease in SBP,Rattus norvegicus [2],40%
same,Decrease in SBP,Rattus norvegicus [3],38%
same,Decrease in SBP,Rattus norvegicus [4],53%
same,Decrease in SBP,Rattus norvegicus [5],Not significant
same,Decrease in SBP,Rattus norvegicus [6],49%
same,Decrease in SBP,Rattus norvegicus [7],36%
same,Decrease in SBP,Rattus norvegicus [8],38%
CN1CC2(CCN(CCCC(=O)c3ccc(F)cc3)CC2)OCC1=O,Decrease in SBP,Rattus norvegicus [9],46%
same,Decrease in SBP,Rattus norvegicus [10],37%
same,Decrease in SBP,Rattus norvegicus [11],25%
same,Decrease in SBP,Rattus norvegicus [12],19%
same,Decrease in SBP,Rattus norvegicus [13],27%
same,Decrease in SBP,Rattus norvegicus [14],Not significant
same,Decrease in SBP,Rattus norvegicus [15],Not significant
same,Decrease in SBP,Rattus norvegicus [16],26%
O=C1COC2(CCN(CCc3c[nH]c4ccccc34)CC2)CN1,-Log Ki,[17],7.41
same,Decrease in SBP,Rattus norvegicus [18],20%
same,Decrease in SBP,Rattus norvegicus [19],48%
same,Decrease in SBP,Rattus norvegicus [10],41%
same,-Log Ki,[20],6.2
same,Decrease in SBP,Rattus norvegicus [11],29%
same,Decrease in SBP,Rattus norvegicus [21],48%
same,Decrease in SBP,Rattus norvegicus [12],26%
same,Decrease in SBP,Rattus norvegicus [22],39%
same,Decrease in SBP,Rattus norvegicus [23],30%
same,Decrease in SBP,Rattus norvegicus [24],41%
same,Decrease in SBP,Rattus norvegicus [25],53%
same,Decrease in SBP,Rattus norvegicus [26],19%
same,Decrease in SBP,Rattus norvegicus [8],28%
